Test system: U2OS
Assay: Multiplex assay against U2OS
Type: toxicity, cell-based
Conditions: human
Method in brief: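 Per cents of healthy-nucleus cells form the tubulin, mitochondrial-mass and membrane-permeability phenotype values. Live cells were stained at seeding with Hoechst33342, BioTracker Green Microtubule Cytoskeleton Dye, MitoTracker Red and Annexin V Alexa Fluor 680. After compound addition they were imaged on a CQ1 microscope at 37°C and 5% CO2, and CellPathfinder machine-learning gating split them into Hoechst high-intensity objects or normal cells, normal cells into healthy, pyknosed or fragmented nuclei, and pyknosed cells into mitotic or apoptotic.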

[1] = 12 h, 1 µM, compound concentration 1 uM, replicate 1
[2] = 12 h, 1 µM, compound concentration 1 uM, replicate 2
[3] = 12 h, 10 µM, compound concentration 10 uM, replicate 1
[4] = 12 h, 10 µM, compound concentration 10 uM, replicate 2
[5] = 24 h, 1 µM, compound concentration 1 uM, replicate 1
[6] = 24 h, 1 µM, compound concentration 1 uM, replicate 2
[7] = 24 h, 10 µM, compound concentration 10 uM, replicate 1
[8] = 24 h, 10 µM, compound concentration 10 uM, replicate 2
[9] = 48 h, 1 µM, compound concentration 1 uM, replicate 1
[10] = 48 h, 1 µM, compound concentration 1 uM, replicate 2
[11] = 48 h, 10 µM, compound concentration 10 uM, replicate 1
[12] = 48 h, 10 µM, compound concentration 10 uM, replicate 2

Compound: CN(C)CCCc1cc(C(=O)Nc2ccc(-c3ccncc3)cc2)ccc1O.Cl.Cl
- Population Apoptotic (%) [1]: 89%
- Population Fragmented Nuclei (%) [1]: 29%
- Population Healthy Nuclei (%) [1]: 60%
- Population Hoechst High Intensity Objects (%) [1]: 2%
- Population Membrane Permeable-Phenotype (%) [1]: 6%
- Population Mitochondria Different-Phenotype (%) [1]: 0%
- Population Mitotic Cells (%) [1]: 10%
- Population Normal (%) [1]: 97%
- Population Pyknosed Nuclei (%) [1]: 9%
- Population Tubulin-Different-Phenotype (%) [1]: 3%
- Total Cell Count [1]: 199
- Population Apoptotic (%) [2]: 100%
- Population Fragmented Nuclei (%) [2]: 10%
- Population Healthy Nuclei (%) [2]: 75%
- Population Hoechst High Intensity Objects (%) [2]: 0%
- Population Membrane Permeable-Phenotype (%) [2]: 2%
- Population Mitochondria Different-Phenotype (%) [2]: 1%
- Population Mitotic Cells (%) [2]: 0%
- Population Normal (%) [2]: 99%
- Population Pyknosed Nuclei (%) [2]: 13%
- Population Tubulin-Different-Phenotype (%) [2]: 0%
- Total Cell Count [2]: 124
- Population Apoptotic (%) [3]: 77%
- Population Fragmented Nuclei (%) [3]: 28%
- Population Healthy Nuclei (%) [3]: 62%
- Population Hoechst High Intensity Objects (%) [3]: 4%
- Population Membrane Permeable-Phenotype (%) [3]: 7%
- Population Mitochondria Different-Phenotype (%) [3]: 1%
- Population Mitotic Cells (%) [3]: 22%
- Population Normal (%) [3]: 95%
- Population Pyknosed Nuclei (%) [3]: 9%
- Population Tubulin-Different-Phenotype (%) [3]: 2%
- Total Cell Count [3]: 237
- Population Apoptotic (%) [4]: 42%
- Population Fragmented Nuclei (%) [4]: 24%
- Population Healthy Nuclei (%) [4]: 63%
- Population Hoechst High Intensity Objects (%) [4]: 1%
- Population Membrane Permeable-Phenotype (%) [4]: 4%
- Population Mitochondria Different-Phenotype (%) [4]: 8%
- Population Mitotic Cells (%) [4]: 57%
- Population Normal (%) [4]: 98%
- Population Pyknosed Nuclei (%) [4]: 12%
- Total Cell Count [4]: 113
- Population Apoptotic (%) [5]: 100%
- Population Fragmented Nuclei (%) [5]: 28%
- Population Healthy Nuclei (%) [5]: 65%
- Population Hoechst High Intensity Objects (%) [5]: 2%
- Population Membrane Permeable-Phenotype (%) [5]: 5%
- Population Mitochondria Different-Phenotype (%) [5]: 2%
- Population Mitotic Cells (%) [5]: 0%
- Population Normal (%) [5]: 97%
- Population Pyknosed Nuclei (%) [5]: 6%
- Population Tubulin-Different-Phenotype (%) [5]: 3%
- Total Cell Count [5]: 247
- Population Apoptotic (%) [6]: 94%
- Population Fragmented Nuclei (%) [6]: 11%
- Population Healthy Nuclei (%) [6]: 77%
- Population Hoechst High Intensity Objects (%) [6]: 4%
- Population Membrane Permeable-Phenotype (%) [6]: 7%
- Population Mitochondria Different-Phenotype (%) [6]: 5%
- Population Mitotic Cells (%) [6]: 5%
- Population Normal (%) [6]: 95%
- Population Pyknosed Nuclei (%) [6]: 11%
- Population Tubulin-Different-Phenotype (%) [6]: 5%
- Total Cell Count [6]: 178
- Population Apoptotic (%) [7]: 72%
- Population Fragmented Nuclei (%) [7]: 28%
- Population Healthy Nuclei (%) [7]: 58%
- Population Hoechst High Intensity Objects (%) [7]: 4%
- Population Membrane Permeable-Phenotype (%) [7]: 6%
- Population Mitochondria Different-Phenotype (%) [7]: 3%
- Population Mitotic Cells (%) [7]: 27%
- Population Normal (%) [7]: 95%
- Population Pyknosed Nuclei (%) [7]: 13%
- Population Tubulin-Different-Phenotype (%) [7]: 1%
- Total Cell Count [7]: 257
- Population Apoptotic (%) [8]: 66%
- Population Fragmented Nuclei (%) [8]: 21%
- Population Healthy Nuclei (%) [8]: 63%
- Population Hoechst High Intensity Objects (%) [8]: 0%
- Population Membrane Permeable-Phenotype (%) [8]: 4%
- Population Mitochondria Different-Phenotype (%) [8]: 8%
- Population Mitotic Cells (%) [8]: 33%
- Population Normal (%) [8]: 100%
- Population Pyknosed Nuclei (%) [8]: 15%
- Population Tubulin-Different-Phenotype (%) [8]: 2%
- Total Cell Count [8]: 118
- Population Apoptotic (%) [9]: 88%
- Population Fragmented Nuclei (%) [9]: 25%
- Population Healthy Nuclei (%) [9]: 69%
- Population Hoechst High Intensity Objects (%) [9]: 3%
- Population Membrane Permeable-Phenotype (%) [9]: 5%
- Population Mitochondria Different-Phenotype (%) [9]: 3%
- Population Mitotic Cells (%) [9]: 11%
- Population Normal (%) [9]: 96%
- Population Pyknosed Nuclei (%) [9]: 5%
- Population Tubulin-Different-Phenotype (%) [9]: 3%
- Total Cell Count [9]: 338
- Population Apoptotic (%) [10]: 93%
- Population Fragmented Nuclei (%) [10]: 15%
- Population Healthy Nuclei (%) [10]: 71%
- Population Membrane Permeable-Phenotype (%) [10]: 7%
- Population Mitotic Cells (%) [10]: 6%
- Population Pyknosed Nuclei (%) [10]: 13%
- Population Tubulin-Different-Phenotype (%) [10]: 4%
- Total Cell Count [10]: 259
- Population Apoptotic (%) [11]: 74%
- Population Fragmented Nuclei (%) [11]: 25%
- Population Healthy Nuclei (%) [11]: 61%
- Population Hoechst High Intensity Objects (%) [11]: 5%
- Population Membrane Permeable-Phenotype (%) [11]: 5%
- Population Mitochondria Different-Phenotype (%) [11]: 3%
- Population Mitotic Cells (%) [11]: 25%
- Population Normal (%) [11]: 94%
- Population Pyknosed Nuclei (%) [11]: 12%
- Population Tubulin-Different-Phenotype (%) [11]: 5%
- Total Cell Count [11]: 352
- Population Apoptotic (%) [12]: 68%
- Population Fragmented Nuclei (%) [12]: 20%
- Population Healthy Nuclei (%) [12]: 63%
- Population Hoechst High Intensity Objects (%) [12]: 4%
- Population Membrane Permeable-Phenotype (%) [12]: 13%
- Population Mitochondria Different-Phenotype (%) [12]: 8%
- Population Mitotic Cells (%) [12]: 32%
- Population Normal (%) [12]: 95%
- Population Pyknosed Nuclei (%) [12]: 16%
- Population Tubulin-Different-Phenotype (%) [12]: 9%
- Total Cell Count [12]: 160
